Calls of active or inactive are those of the source. The calls are words filed in the database; no cut-off is given here.
Experiments:
Staphylococcus aureus [1] = assay: Antibacterial activity against methicillin-resistant Staphylococcus aureus assessed as reduction in microbial growth by two fold microdilution method; type: functional
In short: (§1)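 MIC determined by the standard two-fold broth micro-dilution assay, with norfloxacin and ciprofloxacin as reference agents.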

Staphylococcus aureus [2] = assay: Antibacterial activity against Staphylococcus aureus assessed as reduction in microbial growth by two fold microdilution method; type: functional; in short: as §1
Staphylococcus aureus [3] = assay: Antibacterial activity against Staphylococcus aureus ATCC 25923 assessed as reduction in microbial growth by two fold microdilution method; type: functional
Staphylococcus aureus [4] = assay: Antibacterial activity against Staphylococcus aureus ATCC 29213 assessed as reduction in microbial growth by two fold microdilution method; type: functional
Enterococcus faecalis = assay: Antibacterial activity against Enterococcus faecalis assessed as reduction in microbial growth by two fold microdilution method; type: functional
Klebsiella pneumoniae [5] = assay: Antibacterial activity against Klebsiella pneumonia assessed as reduction in microbial growth by two fold microdilution method; type: functional
Acinetobacter baumannii = assay: Antibacterial activity against Acinetobacter baumannii assessed as reduction in microbial growth by two fold microdilution method; type: functional
Escherichia coli [6] = assay: Antibacterial activity against Escherichia coli assessed as reduction in microbial growth by two fold microdilution method; type: functional
Escherichia coli [7] = assay: Antibacterial activity against Escherichia coli ATCC 25922 assessed as reduction in microbial growth by two fold microdilution method; type: functional
Pseudomonas aeruginosa [8] = assay: Antibacterial activity against Pseudomonas aeruginosa assessed as reduction in microbial growth by two fold microdilution method; type: functional
Pseudomonas aeruginosa [9] = assay: Antibacterial activity against Pseudomonas aeruginosa ATCC 27853 assessed as reduction in microbial growth by two fold microdilution method; type: functional
Staphylococcus aureus [10] = assay: Bactericidal activity against methicillin-resistant Staphylococcus aureus assessed as increase in sterilization rate at 2 ug/ml measured at 6 hrs by time kill assay; type: functional, organism-based; conditions: dose 2.0 µg/ml
In short: (§2)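 Time-kill kinetics: MRSA exposed to the compound at several concentrations, with ciprofloxacin as positive control. Sterilization rate followed over time up to 6 h.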

Staphylococcus aureus [11] = assay: Bactericidal activity against methicillin-resistant Staphylococcus aureus assessed as increase in sterilization rate at 4 ug/ml measured at 4 hrs by time kill assay; type: functional, organism-based; conditions: dose 4.0 µg/ml; in short: as §2
Klebsiella pneumoniae [12] = assay: Synergistic antibacterial activity against Klebsiella pneumonia assessed as fractional inhibitory concentration index in presence of ciprofloxacin; type: functional
Escherichia coli [13] = assay: Synergistic antibacterial activity against Escherichia coli assessed as fractional inhibitory concentration index in presence of ciprofloxacin; type: functional
Staphylococcus aureus [14] = assay: Synergistic antibacterial activity against methicillin-resistant Staphylococcus aureus assessed as fractional inhibitory concentration index in presence of ciprofloxacin; type: functional
In short: (§3)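 MIC of the test compound and of ciprofloxacin determined alone and in combination against each strain. FIC index = (MIC of A combined / MIC of A alone) + (MIC of B combined / MIC of B alone). FIC index ≤0.5 scored synergy, >0.5–2 additivity, >2 antagonism.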

Staphylococcus aureus [15] = assay: Additive antibacterial activity against Staphylococcus aureus ATCC 25923 assessed as fractional inhibitory concentration index in presence of ciprofloxacin; type: functional
Cell membrane [16] = assay: Induction of membrane depolarization in methicillin-resistant Staphylococcus aureus at MIC by DiSC35 dye-based fluorescence assay; conditions: TDE = time-dependent effect
In short: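 Cytoplasmic membrane potential of MRSA probed with the fluorescent dye diSC35. Cells treated at MIC, and fluorescence intensity recorded over time against untreated cells.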

Cell membrane [17] = assay: Induction of inner membrane permeabilization in methicillin-resistant Staphylococcus aureus by propidium iodide staining based fluorescence microscopic analysis
In short: (§4)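 MRSA treated at 1–4 × MIC and stained with propidium iodide and calcein-AM. Fluorescence intensity measured on a spectrofluorimeter. Dual-stain cells imaged by fluorescence microscopy, scoring red (PI) and green (calcein) cells.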

Cell membrane [18] = assay: Induction of inner membrane disruption in methicillin-resistant Staphylococcus aureus assessed as increase in red fluorescence intensity at 4 times MIC measured by calcein-AM dye based fluorescence analysis; in short: as §4
Cell membrane [19] = assay: Induction of inner membrane disruption in methicillin-resistant Staphylococcus aureus assessed as decrease in green fluorescence intensity at 4 times MIC measured by calcein-AM dye based fluorescence analysis; in short: as §4
DNA [20] = assay: Binding affinity to methicillin-resistant Staphylococcus aureus DNA assessed as maximum absorbance peak at 260 nm by UV spectroscopy; type: nucleic-acid assay
In short: (§5)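 Genomic DNA isolated from MRSA titrated with the compound. UV absorption spectra recorded in 1.0 cm quartz cells, and the binding constant derived from an equation and plot of the spectral data.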

[21] = target: T1, DNA gyrase (Staphylococcus aureus) (UniProt P0A0K8+P20831); assay: Binding affinity to DNA gyrase in methicillin-resistant Staphylococcus aureus assessed as decrease in gyrB gene expression after 3 hrs by RT-PCR method
[22] = target: T1, DNA gyrase (Staphylococcus aureus); assay: Binding affinity to DNA gyrase in methicillin-resistant Staphylococcus aureus assessed as decrease in femB gene expression after 3 hrs by RT-PCR method
[23] = target: T1, DNA gyrase (Staphylococcus aureus); assay: Binding affinity to DNA gyrase in methicillin-resistant Staphylococcus aureus assessed as decrease in mecA gene expression after 3 hrs by RT-PCR method
[24] = Hemolytic activity in human RBC incubated for 4 hrs by microscopic analysis relative to control; type: ADME, cell-based, Erythrocyte; conditions: red blood cells (erythrocytes), read-out: Activity
In short: (§6)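 Processed red blood cells incubated with various compound concentrations (multiples of MIC) for 4 h at 37 °C in PBS; 1% Triton X-100 as positive control, PBS blank, saline control; hemolysis rate determined and cell integrity inspected by microscopy.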

HEK-293T = assay: Cytotoxicity against human HEK293T cells assessed as increase in cell survival incubated for 24 hrs by MTT assay relative to control; type: cell-based
In short: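 LO2 hepatocytes and 293T cells exposed to compound for 24 h; viability by colorimetric MTT proliferation assay, expressed as survival rate versus untreated cells.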

Staphylococcus aureus [25] = assay: Antibacterial activity against methicillin-resistant Staphylococcus aureus assessed as reduction in bacterial growth at 20 to 140 ug/ml measured after 16 passages; type: functional, organism-based; conditions: dose 20-140 µg/ml
Staphylococcus aureus [26] = assay: Antibacterial activity against methicillin-resistant Staphylococcus aureus assessed as reduction in bacterial growth at 20 to 140 ug/ml measured after 16 passages in presence of ciprofloxacin; type: functional, organism-based; conditions: dose 20-140 µg/ml
Klebsiella pneumoniae [27] = assay: Antibacterial activity against Klebsiella pneumonia in presence of ciprofloxacin (reference value: 0.25 ug/ml); type: functional
Escherichia coli [28] = assay: Antibacterial activity against Escherichia coli in presence of ciprofloxacin (reference value: 0.25 ug/ml); type: functional
Staphylococcus aureus [29] = assay: Antibacterial activity against methicillin-resistant Staphylococcus aureus in presence of ciprofloxacin (reference value: 0.25 ug/ml); type: functional; in short: as §3
Staphylococcus aureus [30] = assay: Antibacterial activity against Staphylococcus aureus ATCC 25923 in presence of ciprofloxacin (reference value: 0.25 ug/ml); type: functional; in short: as §3
DNA [31] = assay: Binding affinity to methicillin-resistant Staphylococcus aureus DNA assessed as conformational changes in DNA duplex by UV spectroscopy; type: nucleic-acid assay; in short: as §5
DNA [32] = assay: Binding affinity to methicillin-resistant Staphylococcus aureus DNA assessed as compound-DNA complex formation by UV spectroscopy; type: nucleic-acid assay; in short: as §5
DNA [33] = assay: Competitive binding affinity to methicillin-resistant Staphylococcus aureus DNA assessed as DNA intercalation by AO staining based assay; type: nucleic-acid assay
In short: (§7)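 Competitive displacement on MRSA DNA, recorded by fluorescence in 1.0 cm quartz cells. For the AO–DNA complex, emission at 537 nm followed with increasing compound concentration. For the DAPI–DNA complex, DAPI fluorescence followed with increasing compound concentration.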

DNA [34] = assay: Competitive binding affinity to methicillin-resistant Staphylococcus aureus DNA assessed as DNA intercalation by DAPI staining based assay; type: nucleic-acid assay; in short: as §7
[35] = Hemolytic activity in human RBC at 64 times MIC incubated for 4 hrs by microscopic analysis relative to control; type: ADME, cell-based, Erythrocyte; conditions: red blood cells (erythrocytes), read-out: Activity; in short: as §6
Erythrocyte = assay: Hemolytic activity in human RBC at 16 times MIC incubated for 4 hrs by microscopic analysis; type: ADME, cell-based; in short: as §6
Cell membrane [36] = assay: Induction of inner membrane permeabilization in methicillin-resistant Staphylococcus aureus assessed as decrease in fluorescence intensity at 4 times MIC measured by calcein-AM dye based fluorescence analysis

T1 sequence (P0A0K8 2-644 limits assumed): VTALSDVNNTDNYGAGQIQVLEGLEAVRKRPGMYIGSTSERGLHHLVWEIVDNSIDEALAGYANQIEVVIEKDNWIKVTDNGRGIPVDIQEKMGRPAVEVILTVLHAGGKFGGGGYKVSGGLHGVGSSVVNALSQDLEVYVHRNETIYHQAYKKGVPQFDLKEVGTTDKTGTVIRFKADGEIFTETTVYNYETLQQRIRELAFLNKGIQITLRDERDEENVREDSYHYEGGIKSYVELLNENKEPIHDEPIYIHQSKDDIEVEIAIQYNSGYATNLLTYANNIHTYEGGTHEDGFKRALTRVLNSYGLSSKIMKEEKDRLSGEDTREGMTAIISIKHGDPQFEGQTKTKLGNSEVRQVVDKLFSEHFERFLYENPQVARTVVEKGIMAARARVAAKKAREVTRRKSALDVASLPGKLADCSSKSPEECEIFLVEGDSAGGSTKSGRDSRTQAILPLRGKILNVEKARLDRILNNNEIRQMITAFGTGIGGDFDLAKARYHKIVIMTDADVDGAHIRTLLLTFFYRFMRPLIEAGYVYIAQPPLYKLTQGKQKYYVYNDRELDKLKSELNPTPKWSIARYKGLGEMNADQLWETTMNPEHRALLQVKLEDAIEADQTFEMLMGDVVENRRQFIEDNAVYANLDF
T1 sequence (P20831 whole entry partner): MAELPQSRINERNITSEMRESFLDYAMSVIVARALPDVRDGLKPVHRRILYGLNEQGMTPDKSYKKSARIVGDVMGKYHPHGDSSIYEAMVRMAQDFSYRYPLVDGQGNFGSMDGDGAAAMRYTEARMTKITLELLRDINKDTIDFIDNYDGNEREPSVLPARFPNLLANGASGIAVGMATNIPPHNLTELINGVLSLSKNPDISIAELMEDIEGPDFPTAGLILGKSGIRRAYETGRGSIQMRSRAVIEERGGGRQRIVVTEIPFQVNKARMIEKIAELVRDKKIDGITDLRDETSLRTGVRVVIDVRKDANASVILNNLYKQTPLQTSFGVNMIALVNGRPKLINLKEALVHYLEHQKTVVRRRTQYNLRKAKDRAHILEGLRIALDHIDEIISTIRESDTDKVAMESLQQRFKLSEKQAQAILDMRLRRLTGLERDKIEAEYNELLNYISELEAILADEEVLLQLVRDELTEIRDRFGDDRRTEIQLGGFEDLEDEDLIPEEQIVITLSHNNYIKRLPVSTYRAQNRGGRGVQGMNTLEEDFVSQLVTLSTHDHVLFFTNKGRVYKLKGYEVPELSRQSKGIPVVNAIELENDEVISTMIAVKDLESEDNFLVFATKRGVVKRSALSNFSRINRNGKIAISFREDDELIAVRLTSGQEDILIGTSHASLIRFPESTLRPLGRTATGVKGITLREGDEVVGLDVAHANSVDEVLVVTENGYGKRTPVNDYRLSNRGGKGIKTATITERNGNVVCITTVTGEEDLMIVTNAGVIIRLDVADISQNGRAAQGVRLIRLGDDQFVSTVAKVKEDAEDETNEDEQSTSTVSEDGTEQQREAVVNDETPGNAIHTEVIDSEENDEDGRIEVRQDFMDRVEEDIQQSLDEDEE

COC(=O)CO/N=C(\CN1CCN(c2cc3c(cc2F)c(=O)c(C(=O)O)cn3C2CC2)CC1)c1nccs1
MIC (Staphylococcus aureus [1]): 0.25 µg/mL | MIC (Staphylococcus aureus [2]): 0.25 µg/mL | MIC (Staphylococcus aureus [3]): 0.25 µg/mL | MIC (Staphylococcus aureus [4]): 0.25 µg/mL | MIC (Enterococcus faecalis): 0.25 µg/mL | MIC (Klebsiella pneumoniae [5]): 0.25 µg/mL | MIC (Acinetobacter baumannii): 0.25 µg/mL | MIC (Escherichia coli [6]): 1 µg/mL | MIC (Escherichia coli [7]): 0.25 µg/mL | MIC (Pseudomonas aeruginosa [8]): 0.25 µg/mL | MIC (Pseudomonas aeruginosa [9]): 0.25 µg/mL | Activity (Staphylococcus aureus [10]): Active | Activity (Staphylococcus aureus [11]): Active | FIC (Klebsiella pneumoniae [12]): 0.3125 | FIC (Escherichia coli [13]): 0.3125 | FIC (Staphylococcus aureus [14]): 0.5 | FIC (Staphylococcus aureus [15]): 1.5 | Activity (Cell membrane [16]): Tde | Activity (Cell membrane [17]): Dose-Dependent Effect | Activity (Cell membrane [18]): Active | Activity (Cell membrane [19]): Active | Activity (DNA [20]): Active | Activity [21]: Active | Activity [22]: Active | Activity [23]: inactive | hemolysis at 4 h [24]: < 3% | Activity (HEK-293T): > 90% | Activity (Staphylococcus aureus [25]): Active | Activity (Staphylococcus aureus [26]): inactive | MIC (Klebsiella pneumoniae [27]): 0.0625 µg/mL | MIC (Escherichia coli [28]): 0.0625 µg/mL | MIC (Staphylococcus aureus [29]): 0.125 µg/mL | MIC (Staphylococcus aureus [30]): 0.25 µg/mL | Activity (DNA [31]): Active | Activity (DNA [32]): Active | Activity (DNA [33]): Active | Activity (DNA [34]): Active | hemolysis at 4 h, 64 times MIC [35]: < 5% | Activity (Erythrocyte): Non-Toxic | Activity (Cell membrane [36]): Active

From ChEMBL document CHEMBL4813987, “Membrane active 7-thiazoxime quinolones as novel DNA binding agents to decrease the genes expression and exert potent anti-methicillin-resistant Staphylococcus aureus activity” (Eur J Med Chem, 2021)
